According to ChEMBL document CHEMBL5038590, “Discovery of G Protein-Biased Ligands against 5-HT7R” (J Med Chem, 2021):

What was measured:
[1] = target: 5-hydroxytryptamine receptor 6 (Homo sapiens, UniProt P50406); assay: Binding affinity to 5-HT6R (unknown origin)
In short: (§1)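 Run by the NIMH Psychoactive Drug Screening Program as competition radioligand binding on crude membranes of cells expressing the recombinant receptor. Eleven dilutions (0.05 nM–50 μM, prepared at 5× assay concentration) were made in 50 mM Tris-HCl, 10 mM MgCl₂, 1 mM EDTA, pH 7.4. Incubation was 1.5 h at rt in the dark, followed by GF/B filtration (0.3% PEI) and scintillation counting. IC₅₀ was converted to Ki; at least triplicate.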

[2] = Cmax in ICR mouse plasma at 10 mg/kg, ip measured upto 8 hrs by LC-MS/MS analysis; format: ADME, organism-based; parameters: route intraperitoneal, dose 10 mg/kg, time <=8
In short: (§2)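 Male ICR mice, 7–8 weeks, 30 ± 5 g; single dose 1 mg/kg iv or 10 mg/kg ip (n = 4 each). Carotid artery blood at 0, 0.08 (iv only), 0.25, 0.5, 1, 2, 4, 6, 8 h. Plasma precipitated with acetonitrile containing internal standard, quantified by LC–MS/MS. Parameters by non-compartmental analysis; AUClast by trapezoidal rule; values mean ± SD.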

[3] = Clearance in ICR mouse plasma at 1 mg/kg, iv measured upto 8 hrs by LC-MS/MS analysis; format: ADME, organism-based; in short: as §2
[4] = target: 5-hydroxytryptamine receptor 2B (Homo sapiens, UniProt P41595); assay: Binding affinity to 5-HT2BR (unknown origin); in short: as §1
[5] = Half life in ICR mouse plasma at 10 mg/kg, ip measured upto 8 hrs by LC-MS/MS; format: ADME, organism-based; in short: as §2
[6] = target: CYP2C19 (Homo sapiens, UniProt P33261); assay: Inhibition of CYP2C19 in human liver microsomes assessed as remaining activity at 10 uM using S-mephenytoin as substrate preincubated for 5 mins followed by addition of NADPH generating system and incubated for 15 mins by LC/MS relative to control; format: ADME; conditions: probe S-mephenytoin, time 20 min, read-out: Activity
In short: (§3)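 Human liver microsomes (0.25 mg/mL) in 0.1 M phosphate pH 7.4 with a five-substrate cocktail: phenacetin 50 μM, diclofenac 10 μM, S-mephenytoin 100 μM, dextromethorphan 5 μM, midazolam 2.5 μM. Compound at 0 (control) or 10 μM. Preincubated 5 min at 37 °C, NADPH-generating system added, 15 min at 37 °C. Stopped with acetonitrile plus internal standard; substrate metabolites measured by LC/MS.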

[7] = AUClast in ICR mouse plasma at 1 mg/kg, iv measured upto 8 hrs by LC-MS/MS analysis; format: ADME, organism-based; parameters: route intravenous, dose 1 mg/kg, time <=8; in short: as §2
[8] = Volume of distribution in steady state in ICR mouse plasma at 1 mg/kg, iv measured upto 8 hrs by LC-MS/MS analysis; format: ADME, organism-based; conditions: read-out: Vdss; in short: as §2
[9] = target: T1, 5-hydroxytryptamine receptor 7 (Homo sapiens, UniProt P34969); assay: Agonist activity at 5-HT7R (unknown origin) transfected in HEK293 cells expressing tTA-dependent luciferase reporter and beta arrestin 2-TEV fusion gene assessed as beta arrestin recruitment incubated for 22 hrs by Tango assay; format: functional, cell-based; conditions: hek293
[10] = target: 5-hydroxytryptamine receptor 5A (Homo sapiens, UniProt P47898); assay: Binding affinity to 5-HT5AR (unknown origin); in short: as §1
[11] = target: T1, 5-hydroxytryptamine receptor 7; assay: Displacement of [3H] D-lysergic acid diethylamide from 5-HT7R (unknown origin) transfected in HEK293 cells incubated for 1.5 hrs by microbeta scintillation counter analysis; format: cell-based; conditions: read-out: Ki
[12] = Stability of compound in human liver microsomes assessed as compound remaining at 1 uM preincubated for 5 mins followed by addition of NADPH generating system and incubated for 30 mins by LC/MS relative to control; format: ADME, Microsome; conditions: time 35 min, read-out: Stability
In short: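 Human liver microsomes (0.5 mg/mL) in 0.1 M phosphate pH 7.4 with compound at 1 μM. Preincubated 5 min at 37 °C, then NADPH-generating system added and incubated 30 min at 37 °C. Quenched with acetonitrile containing internal standard, centrifuged, and supernatant analysed by LC/MS as percent compound remaining; verapamil as reference.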

[13] = target: T2, CYP1A2 (Homo sapiens, UniProt P05177); assay: Inhibition of CYP1A2 in human liver microsomes assessed as remaining activity at 10 uM using phenacetin as substrate preincubated for 5 mins followed by addition of NADPH generating system and incubated for 15 mins by LC/MS relative to control; format: ADME; conditions: probe phenacetin, time 20 min, read-out: Activity; in short: as §3
T2 sequence (P05177 whole entry): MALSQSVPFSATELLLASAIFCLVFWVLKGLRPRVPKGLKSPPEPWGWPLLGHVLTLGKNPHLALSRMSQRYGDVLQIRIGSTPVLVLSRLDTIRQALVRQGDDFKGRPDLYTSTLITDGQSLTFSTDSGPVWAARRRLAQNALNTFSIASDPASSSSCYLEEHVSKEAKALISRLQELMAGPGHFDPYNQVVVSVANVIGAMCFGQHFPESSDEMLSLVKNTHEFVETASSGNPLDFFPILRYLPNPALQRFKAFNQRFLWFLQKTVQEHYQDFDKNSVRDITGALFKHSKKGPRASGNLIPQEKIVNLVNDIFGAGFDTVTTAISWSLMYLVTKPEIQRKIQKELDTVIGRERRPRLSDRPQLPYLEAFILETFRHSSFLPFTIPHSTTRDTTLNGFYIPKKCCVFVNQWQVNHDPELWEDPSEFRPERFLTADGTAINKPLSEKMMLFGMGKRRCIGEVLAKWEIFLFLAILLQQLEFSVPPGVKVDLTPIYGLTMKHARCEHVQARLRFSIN

[14] = Bioavailability in ICR mouse plasma at 10 mg/kg, ip measured upto 8 hrs by LC-MS/MS analysis; format: ADME, organism-based; in short: as §2
[15] = system: Mus musculus; assay: Effect on shank3-/- mouse model of autism spectrum disorder assessed as time taken for duration of self grooming at 5 mg/kg, ip after 30 mins under 40 lux lighting (reference value: 224 +/- 47.4 sec); format: functional; conditions: 0.5 h
[16] = Tmax in ICR mouse plasma at 10 mg/kg, ip measured upto 8 hrs by LC-MS/MS analysis; format: ADME, organism-based; in short: as §2
[17] = MRTinfinity in ICR mouse plasma at 10 mg/kg, ip measured upto 8 hrs by LC-MS/MS analysis; format: ADME, organism-based; in short: as §2
[18] = system: Mus musculus; assay: Effect on shank3-/- mouse model of autism spectrum disorder assessed as time taken for duration of self grooming at 5 mg/kg, ip pretreated for 10 mins in presence of SB269970 followed by compound addition and measured after 30 mins under 40 lux lighting (reference value: 224 +/- 47.4 sec); format: functional; conditions: 0.5 h
[19] = target: CYP2D6 (Homo sapiens, UniProt P10635); assay: Inhibition of CYP2D6 in human liver microsomes assessed as remaining activity at 10 uM using dextromethorphan as substrate preincubated for 5 mins followed by addition of NADPH generating system and incubated for 15 mins by LC/MS relative to control; format: ADME; conditions: probe dextromethorphan, time 20 min, read-out: Activity; in short: as §3
[20] = target: 5-hydroxytryptamine receptor 1B (Homo sapiens, UniProt P28222); assay: Binding affinity to 5-HT1BR (unknown origin); in short: as §1
[21] = Half life in ICR mouse plasma at 1 mg/kg, iv measured upto 8 hrs by LC-MS/MS; format: ADME, organism-based; in short: as §2
[22] = system: Mus musculus; assay: Effect on wild type mouse assessed as time taken for duration of self grooming at 5 mg/kg, ip after 30 mins under 40 lux lighting (reference value: 43.7 +/- 10.8 sec); format: functional; conditions: 0.5 h

T1 sequence (P34969 whole entry, the tested form may be a part): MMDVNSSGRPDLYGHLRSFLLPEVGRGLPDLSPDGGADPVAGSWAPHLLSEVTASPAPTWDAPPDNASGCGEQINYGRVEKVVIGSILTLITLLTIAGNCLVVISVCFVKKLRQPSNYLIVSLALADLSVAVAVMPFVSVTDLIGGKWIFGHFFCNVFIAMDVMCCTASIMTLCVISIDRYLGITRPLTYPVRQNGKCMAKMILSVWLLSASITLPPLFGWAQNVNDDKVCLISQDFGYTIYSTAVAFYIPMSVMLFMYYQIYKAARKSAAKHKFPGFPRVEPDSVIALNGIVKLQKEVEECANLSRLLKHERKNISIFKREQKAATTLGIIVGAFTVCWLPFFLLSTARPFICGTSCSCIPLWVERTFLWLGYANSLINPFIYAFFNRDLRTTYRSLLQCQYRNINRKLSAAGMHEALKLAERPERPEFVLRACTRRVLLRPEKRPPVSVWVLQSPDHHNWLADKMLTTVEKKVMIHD
Sequence of CYP2D6 (P10635 whole entry): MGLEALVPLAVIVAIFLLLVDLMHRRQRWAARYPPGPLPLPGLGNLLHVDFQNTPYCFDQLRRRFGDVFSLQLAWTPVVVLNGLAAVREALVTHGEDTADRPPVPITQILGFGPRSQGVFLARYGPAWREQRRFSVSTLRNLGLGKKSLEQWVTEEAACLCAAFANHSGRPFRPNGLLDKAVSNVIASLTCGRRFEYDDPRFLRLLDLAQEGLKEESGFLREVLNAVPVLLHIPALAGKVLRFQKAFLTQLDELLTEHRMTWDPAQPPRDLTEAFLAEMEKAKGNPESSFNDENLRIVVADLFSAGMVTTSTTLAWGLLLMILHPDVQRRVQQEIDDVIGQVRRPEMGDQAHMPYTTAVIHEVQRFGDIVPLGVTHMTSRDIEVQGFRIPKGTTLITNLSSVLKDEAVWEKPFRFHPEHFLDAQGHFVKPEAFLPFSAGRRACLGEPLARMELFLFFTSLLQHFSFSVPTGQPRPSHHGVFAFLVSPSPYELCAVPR
Sequence of 5-hydroxytryptamine receptor 6 (P50406 whole entry): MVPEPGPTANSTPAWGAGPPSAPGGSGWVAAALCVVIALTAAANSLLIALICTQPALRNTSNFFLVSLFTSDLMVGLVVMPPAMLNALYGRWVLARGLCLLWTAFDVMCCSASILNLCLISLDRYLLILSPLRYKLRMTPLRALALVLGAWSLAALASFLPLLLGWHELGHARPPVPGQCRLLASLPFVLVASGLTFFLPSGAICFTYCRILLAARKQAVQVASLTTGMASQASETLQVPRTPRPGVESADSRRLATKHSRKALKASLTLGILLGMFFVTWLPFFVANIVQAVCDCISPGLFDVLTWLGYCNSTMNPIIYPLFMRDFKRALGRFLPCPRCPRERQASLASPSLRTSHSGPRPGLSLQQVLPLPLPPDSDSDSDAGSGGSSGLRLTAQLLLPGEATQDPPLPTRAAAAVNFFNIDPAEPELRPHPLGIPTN
Sequence of 5-hydroxytryptamine receptor 2B (P41595 whole entry): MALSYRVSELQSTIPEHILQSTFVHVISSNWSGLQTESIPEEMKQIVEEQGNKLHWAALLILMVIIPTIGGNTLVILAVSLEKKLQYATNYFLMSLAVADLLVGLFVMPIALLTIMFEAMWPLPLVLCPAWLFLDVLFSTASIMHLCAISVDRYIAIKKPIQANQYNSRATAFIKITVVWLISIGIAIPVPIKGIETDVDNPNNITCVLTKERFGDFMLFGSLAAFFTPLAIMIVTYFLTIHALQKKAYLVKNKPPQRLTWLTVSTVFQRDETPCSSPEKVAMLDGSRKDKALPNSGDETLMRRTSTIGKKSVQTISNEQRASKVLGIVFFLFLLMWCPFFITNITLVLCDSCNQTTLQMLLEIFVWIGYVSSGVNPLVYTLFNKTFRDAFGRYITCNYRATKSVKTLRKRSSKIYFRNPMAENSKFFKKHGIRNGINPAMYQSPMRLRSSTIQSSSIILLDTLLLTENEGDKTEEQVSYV
Sequence of 5-hydroxytryptamine receptor 1B (P28222 whole entry): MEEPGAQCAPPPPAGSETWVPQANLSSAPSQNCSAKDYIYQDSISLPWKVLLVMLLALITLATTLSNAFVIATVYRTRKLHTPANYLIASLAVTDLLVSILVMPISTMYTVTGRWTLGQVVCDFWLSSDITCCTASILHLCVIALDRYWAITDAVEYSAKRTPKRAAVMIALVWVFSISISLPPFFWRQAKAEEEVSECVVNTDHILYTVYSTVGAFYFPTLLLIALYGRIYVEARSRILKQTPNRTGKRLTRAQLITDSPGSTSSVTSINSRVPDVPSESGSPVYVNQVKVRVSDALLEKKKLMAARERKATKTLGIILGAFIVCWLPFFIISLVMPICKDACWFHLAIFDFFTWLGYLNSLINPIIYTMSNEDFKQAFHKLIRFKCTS
Sequence of CYP2C19 (P33261 whole entry): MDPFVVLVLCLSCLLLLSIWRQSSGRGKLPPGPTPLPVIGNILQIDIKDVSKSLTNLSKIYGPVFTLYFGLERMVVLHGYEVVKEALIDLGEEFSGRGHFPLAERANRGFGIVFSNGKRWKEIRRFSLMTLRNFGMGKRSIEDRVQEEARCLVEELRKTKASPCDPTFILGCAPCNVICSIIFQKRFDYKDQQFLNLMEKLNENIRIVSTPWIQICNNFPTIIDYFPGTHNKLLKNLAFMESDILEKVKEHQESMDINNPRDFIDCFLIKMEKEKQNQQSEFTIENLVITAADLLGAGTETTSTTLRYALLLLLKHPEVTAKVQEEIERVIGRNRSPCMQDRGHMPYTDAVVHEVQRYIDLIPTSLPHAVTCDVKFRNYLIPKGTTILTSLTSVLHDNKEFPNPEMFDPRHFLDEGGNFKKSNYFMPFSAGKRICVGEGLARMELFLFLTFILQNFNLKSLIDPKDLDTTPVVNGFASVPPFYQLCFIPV
Sequence of 5-hydroxytryptamine receptor 5A (P47898 whole entry): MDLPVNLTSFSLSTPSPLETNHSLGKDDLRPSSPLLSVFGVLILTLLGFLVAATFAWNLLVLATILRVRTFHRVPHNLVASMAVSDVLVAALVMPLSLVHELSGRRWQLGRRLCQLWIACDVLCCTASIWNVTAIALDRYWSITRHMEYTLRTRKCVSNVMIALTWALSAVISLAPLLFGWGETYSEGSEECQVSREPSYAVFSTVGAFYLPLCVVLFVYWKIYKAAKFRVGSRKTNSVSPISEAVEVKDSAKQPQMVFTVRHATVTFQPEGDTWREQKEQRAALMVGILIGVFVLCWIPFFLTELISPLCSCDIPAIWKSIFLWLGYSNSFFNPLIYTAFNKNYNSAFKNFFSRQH

Compound: CCNCCc1ccc(Cl)c(-c2ccccc2OC)c1.Cl
- Ki [1]: > 10000 nM
- Cmax [2]: 348 ng/mL
- clearance [3]: 478 mL/min/kg
- Ki [4]: 130 nM
- half-life [5]: 60 min
- activity at 0.25 h, 10 µM [6]: 90.3%
- AUC(0-t) at 8 h [7]: 32.9 ng·h/mL
- Vd [8]: 19.5 L/kg
- EC50 [9]: Not Active
- Ki [10]: 700 nM
- Ki [11]: 2.8 nM
- remaining at 0.5 h, 1 µM [12]: 71.5%
- activity at 0.25 h, 10 µM [13]: 94.3%
- bioavailability [14]: 134%
- Time [15]: 553 s
- Tmax [16]: 24 min
- MRT inf [17]: 78 min
- Time [18]: 166 s
- activity at 0.25 h, 10 µM [19]: 88.7%
- Ki [20]: 580 nM
- half-life [21]: 30 min
- Time [22]: 107 s
